Source: ChEMBL document CHEMBL3286143, “Minimizing the Contribution of Enterohepatic Recirculation to Clearance in Rat for the NCINI Class of Inhibitors of HIV” (ACS Med Chem Lett, 2014)
Converted amounts (≈) assume the structure as drawn.

Columns and labels:
[1] = test system: Human immunodeficiency virus 1; assay: Antiviral activity against HIV1 NL4.3 harboring integrase T124/T125 mutant; format: functional, organism-based; conditions: Human immunodeficiency virus 1, NL4.3
How it was run: (§1)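 Cell-based antiviral assay giving EC50 (nM) against wild-type NL4.3 (IN T124/T125) or recombinant NL4.3 engineered to carry the naturally polymorphic integrase residues at positions 124 and 125.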

[2] = Half life in human liver microsomes; format: ADME
[3] = target: T1, Human immunodeficiency virus type 1 integrase (Human immunodeficiency virus 1, UniProt Q7ZJM1); assay: Apparent binding affinity to Trx-His-tagged HIV integrase; conditions: read-out: Kd(app)
How it was run: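 Apparent dissociation constant from the same displacement assay, run instead with a thioredoxin-tagged His6 integrase construct.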

[4] = test system: Human immunodeficiency virus 1; assay: Antiviral activity against HIV1 NL4.3 harboring integrase N124/T125 mutant; format: functional, organism-based; conditions: Human immunodeficiency virus 1, NL4.3; how it was run: as §1
[5] = target: T1, Human immunodeficiency virus type 1 integrase; assay: Apparent binding affinity to His-tagged HIV integrase; conditions: read-out: Kd(app)
[6] = test system: Human immunodeficiency virus 1; assay: Antiviral activity against HIV1 NL4.3 harboring integrase T124/A125 mutant; format: functional, organism-based; conditions: Human immunodeficiency virus 1, NL4.3; how it was run: as §1
[7] = Half life in bile duct cannulated rat; format: ADME, organism-based; conditions: in vivo
[8] = test system: Human immunodeficiency virus 1; assay: Antiviral activity against HIV-1 NL4.3-HxB2 virus harboring integrase T124/T125 mutant; format: functional, organism-based; conditions: Human immunodeficiency virus 1, NL4.3-HxB2; pooled result: one value given for 4 cell lines, strains, targets or settings
[9] = test system: Human immunodeficiency virus 1; assay: Antiviral activity against HIV1 NL4.3 harboring integrase T124/T125 mutant relative to control in presence of 50% human serum; format: functional
How it was run: (§2)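 Serum shift for the same NL4.3 IN-variant viruses, from EC50 values measured with and without 50% human serum.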

[10] = Half life in rat liver microsomes; format: ADME
[11] = test system: Human immunodeficiency virus 1; assay: Antiviral activity against HIV1 NL4.3 harboring integrase N124/T125 mutant relative to control in presence of 50% human serum; format: functional; how it was run: as §2
[12] = Solubility of the compound at pH 6.8; format: physicochemical; conditions: buffer
[13] = target: Cytochrome P450 2D6 (Homo sapiens, UniProt P10635); assay: Inhibition of CYP2D6 (unknown origin); format: ADME
[14] = test system: Human immunodeficiency virus 1; assay: Antiviral activity against HIV-1 NL4.3-HxB2 virus harboring integrase T124/T125 mutant relative to control in presence of 50% human serum; format: functional
[15] = test system: Human immunodeficiency virus 1; assay: Antiviral activity against HIV1 NL4.3 harboring integrase A124/A125 mutant relative to control in presence of 50% human serum; format: functional; how it was run: as §2
[16] = test system: Human immunodeficiency virus 1; assay: Antiviral activity against HIV1 NL4.3 harboring integrase A124/T125 mutant relative to control in presence of 50% human serum; format: functional; how it was run: as §2
[17] = species: Rattus norvegicus; assay: Clearance in rat; format: ADME, organism-based; conditions: in vivo
[18] = test system: Human immunodeficiency virus 1; assay: Antiviral activity against HIV1 NL4.3 harboring integrase N124/A125 mutant relative to control in presence of 50% human serum; format: functional; how it was run: as §2
[19] = Drug excretion in bile duct cannulated rat bile after 3 hrs; format: ADME; conditions: read-out: Drug excretion
How it was run: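 Rats with cannulated bile ducts were dosed, and the fraction of compound excreted into bile was measured at the 3 h time point.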

[20] = target: Human immunodeficiency virus type 1 integrase (Human immunodeficiency virus 1) (UniProt Q7ZJM1); assay: Ratio of app-Kd for Trx-His-tagged HIV integrase to His-tagged HIV integrase
[21] = target: Cytochrome P450 3A4 (Homo sapiens, UniProt P08684); assay: Inhibition of CYP3A4 (unknown origin); format: ADME
[22] = Apparent permeability in human Caco2 cells; format: ADME, cell-based; conditions: Caco-2
[23] = Half life in rat; format: ADME, organism-based; conditions: in vivo
[24] = Lipophilicity, log D of the compound at pH 7.4; format: physicochemical; conditions: buffer

T1 sequence (Q7ZJM1 whole entry): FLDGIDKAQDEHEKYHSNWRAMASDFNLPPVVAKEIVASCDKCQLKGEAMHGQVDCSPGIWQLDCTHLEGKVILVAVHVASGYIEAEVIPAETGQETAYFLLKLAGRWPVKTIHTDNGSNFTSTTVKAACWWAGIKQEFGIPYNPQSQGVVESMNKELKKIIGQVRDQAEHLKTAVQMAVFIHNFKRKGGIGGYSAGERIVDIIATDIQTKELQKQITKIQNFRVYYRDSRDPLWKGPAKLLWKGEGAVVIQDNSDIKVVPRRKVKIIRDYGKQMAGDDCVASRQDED
Chain of Cytochrome P450 2D6 (P10635 whole entry): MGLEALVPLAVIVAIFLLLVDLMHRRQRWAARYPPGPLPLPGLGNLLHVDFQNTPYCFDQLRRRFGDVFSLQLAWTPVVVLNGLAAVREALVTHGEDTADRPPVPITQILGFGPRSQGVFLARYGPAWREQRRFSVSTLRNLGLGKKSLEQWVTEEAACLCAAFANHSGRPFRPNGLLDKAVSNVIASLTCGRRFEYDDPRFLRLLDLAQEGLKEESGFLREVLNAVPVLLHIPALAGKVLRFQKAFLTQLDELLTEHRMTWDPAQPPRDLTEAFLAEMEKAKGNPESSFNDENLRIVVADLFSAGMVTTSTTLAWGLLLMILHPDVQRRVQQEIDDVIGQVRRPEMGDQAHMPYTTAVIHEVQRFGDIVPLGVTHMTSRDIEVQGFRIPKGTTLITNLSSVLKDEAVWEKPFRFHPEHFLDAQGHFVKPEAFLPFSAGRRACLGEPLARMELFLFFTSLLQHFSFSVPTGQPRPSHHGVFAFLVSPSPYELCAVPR
Chain of Cytochrome P450 3A4 (P08684 whole entry): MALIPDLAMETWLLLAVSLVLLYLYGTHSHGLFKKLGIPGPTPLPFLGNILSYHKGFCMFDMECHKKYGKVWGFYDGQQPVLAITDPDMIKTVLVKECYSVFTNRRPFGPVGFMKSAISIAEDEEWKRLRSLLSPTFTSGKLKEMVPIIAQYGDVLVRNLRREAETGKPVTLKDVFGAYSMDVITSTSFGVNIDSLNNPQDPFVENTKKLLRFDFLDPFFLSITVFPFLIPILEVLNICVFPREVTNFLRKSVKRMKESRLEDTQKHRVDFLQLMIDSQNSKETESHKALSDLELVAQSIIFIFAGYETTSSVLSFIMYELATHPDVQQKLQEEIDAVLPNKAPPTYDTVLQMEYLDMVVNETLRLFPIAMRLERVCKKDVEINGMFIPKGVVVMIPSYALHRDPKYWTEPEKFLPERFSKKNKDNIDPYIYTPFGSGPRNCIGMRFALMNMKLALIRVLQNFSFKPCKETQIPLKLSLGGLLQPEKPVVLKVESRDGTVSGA
Chain of Human immunodeficiency virus type 1 integrase (Human immunodeficiency virus 1) (Q7ZJM1 as listed by the source): as the sequence (Q7ZJM1 whole entry) above

| Compound | EC50 [1] [nM] | half-life [2] [min] | Kd [3] [nM] | EC50 [4] [nM] | half-life [10] [min] | also measured |
| --- | --- | --- | --- | --- | --- | --- |
| Cc1noc(C)c1-c1ccc(-c2nc(C)c([C@H](OC(C)(C)C)C(=O)O)c(-c3ccc4c(c3)CCCO4)c2C)c(F)c1 | 7.3 | 60 | 35 | 830 |  |  |
| Cc1nc2ccccc2c(-c2ccc3c(c2)CCCO3)c1[C@H](OC(C)(C)C)C(=O)O | 51 |  |  | 77 |  | Kd [5]: 24 nM; EC50 [6]: 30 nM |
| Cc1ccc(-c2nc(C)c([C@H](OC(C)(C)C)C(=O)O)c(-c3ccc4c(c3)CCCO4)c2C)cc1 | 18 | 43 | 31 | 1400 |  |  |
| Cc1nc2c(c(-c3ccc4c(c3)CCCO4)c1[C@H](OC(C)(C)C)C(=O)O)Cc1ccccc1-2 | 72 |  |  | 34 |  | Kd [5]: 160 nM; EC50 [6]: 110 nM |
| Cc1nc2ccccc2c(-c2ccc3c4c(ccnc24)CCO3)c1[C@H](OC(C)(C)C)C(=O)O [BI-224436] |  |  |  |  | > 300 | half-life [7]: 96 min; EC50 [8]: 11 nM; fold change (FC) [9]: 2.1; fold change (FC) [11]: 2.1; solubility [12]: > 850 µg/mL; IC50 [13]: > 30 µM; fold change (FC) [14]: 2.1; fold change (FC) [15]: 2.1; fold change (FC) [16]: 2.1; CL [17]: 0.7%; fold change (FC) [18]: 2.1; dose excreted at 3 h [19]: 60% |
| Cc1nc(-c2ccccc2)c(C)c(-c2ccc3c(c2)CCCO3)c1[C@H](OC(C)(C)C)C(=O)O | 68 | 32 | 40 | 800 |  | Kd [5]: 1000 nM; EC50 [6]: 78 nM; Ratio [20]: 25 |
| Cc1ccc(-c2nc(C)c([C@H](OC(C)(C)C)C(=O)O)c(-c3ccc4c(c3Cl)NCCO4)c2C)cc1C (single isomer, unassigned; atropisomer) | 3.3 | 102 | 28 | 830 | 56 |  |
| Cc1ccc(-c2nc(C)c([C@H](OC(C)(C)C)C(=O)O)c(-c3ccc(Cl)cc3)c2C)cc1C | 14 | 77 | 40 | 2700 | 51 |  |
| Cc1nc(-c2cccc(-c3ccnn3C)c2)c(C)c(-c2ccc3c(c2)CCCO3)c1[C@H](OC(C)(C)C)C(=O)O | 10 |  | 52 | 1000 |  |  |
| Cc1nc2c(ccc3ccccc32)c(-c2ccc3c(c2)CCCO3)c1[C@H](OC(C)(C)C)C(=O)O | 62 |  |  |  |  | Kd [5]: 180 nM; EC50 [6]: 63 nM |
| Cc1nc(-c2ccc(-c3ccncc3)cc2)c(C)c(-c2ccc3c(c2)CCCO3)c1[C@H](OC(C)(C)C)C(=O)O | 23 |  | 24 | 150 |  |  |
| Cc1nc2c(c(-c3ccc4c(c3)CCCO4)c1[C@H](OC(C)(C)C)C(=O)O)CCCc1ccccc1-2 | 560 |  |  |  |  | Kd [5]: 1100 nM |
| Cc1noc(C)c1-c1ccc(-c2nc(C)c([C@H](OC(C)(C)C)C(=O)O)c(-c3ccc4c(c3)CCCO4)c2C)cc1 | 5.5 |  |  | 390 |  |  |
| Cc1cccc(-c2nc(C)c([C@H](OC(C)(C)C)C(=O)O)c(-c3ccc4c(c3)CCCO4)c2C)c1 | 23 |  |  | 1100 |  |  |
| Cc1nc(-c2cccc(-c3cnn(C)c3)c2)c(C)c(-c2ccc3c(c2)CCCO3)c1[C@H](OC(C)(C)C)C(=O)O | 24 |  | 59 | 920 |  |  |
| Cc1cc(-c2nc(C)c([C@H](OC(C)(C)C)C(=O)O)c(-c3ccc4c(c3)CCCO4)c2C)ccc1Cl | 5.8 | 43 | 17 | 960 |  |  |
| Cc1noc(C)c1-c1ccc(-c2nc(C)c([C@H](OC(C)(C)C)C(=O)O)c(-c3ccc(Cl)cc3)c2C)cc1 | 7.7 | 230 | 50 | 810 | 160 | half-life [7]: 324 min; EC50 [8]: 6.5 nM; fold change (FC) [9]: 9.9; IC50 [21]: 17 µM; Papp [22]: 17 ×10⁻⁶ cm/s; fold change (FC) [11]: 9.9; solubility [12]: 250 µg/mL (≈ 482 µM); IC50 [13]: > 30 µM; fold change (FC) [14]: 9.9; half-life [23]: 534 min; fold change (FC) [15]: 9.9; fold change (FC) [16]: 9.9; logD [24]: 3.1; CL [17]: 0.6%; fold change (FC) [18]: 9.9; dose excreted at 3 h [19]: 22% |
| Cc1ccc(-c2nc(C)c([C@H](OC(C)(C)C)C(=O)O)c(-c3ccc4c(c3C)CCCO4)c2C)cc1C (single isomer, unassigned; atropisomer) | 2.7 | 68 | 26 | 620 | 90 |  |
| Cc1ccc(-c2nc(C)c([C@H](OC(C)(C)C)C(=O)O)c(-c3ccc4c(c3)CCCO4)c2C)cc1C | 11 | 34 | 27 | 1400 | 110 |  |
